Series [1] concerns the target T1, ATP-dependent translocase ABCB1 (Homo sapiens, UniProt P08183). Nature of the series: Reversal of ABCB1-mediated multidrug resistance in human A2780/ADR cells assessed as resistance factor by measuring [GI50(resistant cell line without or with compound)/ GI50(sensitive cell line)] at 5 uM incubated for 72 hrs by MTT assay (reference value: 49). The series is classed as cell-based. Summed up:
(§1)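 MDR reversal assay with daunorubicin at 10 nM–10 µM, alone or with test compound at 0.5, 1, 5 or 10 µM. Resistant cells were ABCB1-overexpressing A2780/ADR or MDCK II MDR1, with sensitive A2780 or MDCK II cells as comparators. Resistance factor = resistant GI50 / sensitive GI50. EC50 was derived from resistance factors versus modulator concentration. Values are from ≥3 experiments in duplicate ± SEM.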
In general terms: Tetrazolium dyes change colour on reduction, which living cells bring about.

Series [2] has as its target T2, Broad substrate specificity ATP-binding cassette transporter ABCG2 (Homo sapiens, UniProt Q9UNQ0).
T2 sequence (Q9UNQ0 whole entry): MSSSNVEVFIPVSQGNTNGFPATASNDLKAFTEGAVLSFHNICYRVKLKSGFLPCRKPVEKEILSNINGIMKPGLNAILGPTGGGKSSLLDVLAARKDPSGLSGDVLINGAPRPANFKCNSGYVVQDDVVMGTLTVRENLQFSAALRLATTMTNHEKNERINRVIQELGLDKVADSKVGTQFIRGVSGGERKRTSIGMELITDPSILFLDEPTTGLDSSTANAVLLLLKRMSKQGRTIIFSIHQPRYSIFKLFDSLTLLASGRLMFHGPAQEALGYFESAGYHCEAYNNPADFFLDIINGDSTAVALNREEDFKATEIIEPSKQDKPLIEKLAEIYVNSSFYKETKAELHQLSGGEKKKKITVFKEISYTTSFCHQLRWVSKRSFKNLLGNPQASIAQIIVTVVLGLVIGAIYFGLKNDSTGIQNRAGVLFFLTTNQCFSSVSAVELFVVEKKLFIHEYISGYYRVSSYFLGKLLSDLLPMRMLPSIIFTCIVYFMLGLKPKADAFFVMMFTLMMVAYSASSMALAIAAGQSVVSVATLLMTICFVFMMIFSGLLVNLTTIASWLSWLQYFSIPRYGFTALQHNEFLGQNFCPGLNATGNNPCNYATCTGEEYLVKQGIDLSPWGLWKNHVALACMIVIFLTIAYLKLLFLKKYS
Nature of the series: Non-competitive inhibition of ABCG2 (unknown origin)-mediated pheophorbide A transport in MDCK2 cells co-expressing BCRP (unknown origin) at 0.178 to 1 uM by Lineweaver-Burk plot analysis. The series is classed as cell-based. Summed up:
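Lineweaver-Burk kinetics of ABCG2-mediated pheophorbide A transport in transfected MDCK II BCRP cells. Pheophorbide A was used at 0.5, 0.6, 0.8, 1.0 and 1.5 µM. Inhibitor was used at 0.178, 0.316, 0.562 and 1.00 µM, with a zero-inhibitor control.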

The target of series [3] is T1, ATP-dependent translocase ABCB1. Nature of the series: Reversal of ABCB1-mediated multidrug resistance in human A2780/ADR cells assessed as resistance factor by measuring [GI50(resistant cell line without or with compound)/ GI50(sensitive cell line)] at 0.5 uM incubated for 72 hrs by MTT assay (reference value: 49). It is filed as cell-based. Summed up:
as §1

The target of series [4] is T2, Broad substrate specificity ATP-binding cassette transporter ABCG2. Nature of the series: Reversal of ABCG2-mediated multidrug resistance in human MCF-7/MX cells assessed as resistance factor by measuring [GI50(resistant cell line without or with compound)/ GI50(sensitive cell line)] at 5 uM incubated for 72 hrs by MTT assay (reference value: 789). The series is classed as cell-based.

In series [5] the target is T3, Multidrug resistance-associated protein 1 (Homo sapiens, UniProt P33527). Nature of the series: Reversal of ABCC1 (unknown origin)-mediated multidrug resistance in MDCK2 cells co-expressing MRP1 (unknown origin) assessed as resistance factor by measuring [GI50(resistant cell line without or with compound)/ GI50(sensitive cell line)] at 1 uM incubated for 72 hrs by MTT assay (reference value: 7). The series is classed as cell-based.

Series [6] concerns the target T1, ATP-dependent translocase ABCB1. Nature of the series: Reversal of ABCB1 (unknown origin)-mediated multidrug resistance in MDCK2 cells co-expressing MDR1 (unknown origin) assessed as resistance factor by measuring [GI50(resistant cell line without or with compound)/ GI50(sensitive cell line)] at 0.5 uM incubated for 72 hrs by MTT assay (reference value: 17). The series is classed as cell-based. The method, boiled down:
as §1

For series [7], the system named is ABCC1 (MRP1). Nature of the series: Therapeutic index, ratio of GI50 for human H69AR cells to IC50 for ABCC1 in human H69AR cells. It is filed as toxicity, cell-based. The settings on record: read-out: TI. The method, boiled down:
(§2)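 Therapeutic ratio = GI50 from the MTT cytotoxicity assay / IC50 from the inhibition assay in the same cell line. The cell lines were H69AR (calcein AM, ABCC1), A2780/ADR (calcein AM, ABCB1) and MDCK II BCRP (pheophorbide A, ABCG2).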

Series [8] has as its target T1, ATP-dependent translocase ABCB1. Nature of the series: Reversal of ABCB1-mediated multidrug resistance in human A2780/ADR cells assessed as resistance factor by measuring [GI50(resistant cell line without or with compound)/ GI50(sensitive cell line)] at 10 uM incubated for 72 hrs by MTT assay (reference value: 49). The series is classed as cell-based. The method, boiled down:
as §1

Series [9] has the same target. Nature of the series: Reversal of ABCB1 (unknown origin)-mediated multidrug resistance in MDCK2 cells co-expressing MDR1 (unknown origin) assessed as resistance factor by measuring [GI50(resistant cell line without or with compound)/ GI50(sensitive cell line)] at 10 uM incubated for 72 hrs by MTT assay (reference value: 17). The series is classed as cell-based. Summed up: as §1

Series [10] is described as follows: Growth inhibition of MDCK2 cells co-expressing MDR1 (unknown origin) incubated for 72 hrs by MTT assay. It is filed as ADME, cell-based, Canis lupus familiaris, MDCK-II. The note with it: dog. Summed up:
(§3)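 MTT-based cytotoxicity assay giving GI50 of the compound alone in each listed parental, selected or transfected cell line.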

Series [11] can be described thus: Growth inhibition of MDCK2 cells co-expressing BCRP (unknown origin) after 72 hrs by MTT assay. The series is classed as ADME, cell-based, Canis lupus familiaris, MDCK-II. The note with it: dog. Summed up: as §3
Series [12] is described as follows: Growth inhibition of human MCF7 cells incubated for 72 hrs by MTT assay. It is filed as cell-based. Summed up:
as §3

Series [13] concerns the target T1, ATP-dependent translocase ABCB1. Nature of the series: Competitive inhibition of ABCB1-mediated calcein-AM transport in human A2780/ADR cells at 0.056 to 0.316 uM by Lineweaver-Burk plot analysis. The series is classed as cell-based. The method, boiled down: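 Kinetic study of calcein AM transport by Lineweaver-Burk analysis. ABCC1 was studied in H69AR cells with calcein AM at 0.25, 0.3, 0.45, 0.6 and 0.8 µM and inhibitor at 0.316, 0.562, 1.00 and 1.78 µM plus a zero control. ABCB1 was studied in A2780/ADR cells with calcein AM at 0.2–0.8 µM and inhibitor at 0.056, 0.100, 0.178 and 0.316 µM plus a zero control.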

The subject of series [14] is ABCG2 (BCRP). Nature of the series: Therapeutic index, ratio of GI50 for MDCK2 cells co-expressing BCRP (unknown origin) to IC50 for ABCG2 (unknown origin) expressed in MDCK2 cells co-expressing BCRP (unknown origin). The note with it: dog, read-out: TI. It is filed as toxicity, cell-based. The method, boiled down: as §2
The target in series [15] is T3, Multidrug resistance-associated protein 1. Nature of the series: Reversal of ABCC1 (unknown origin)-mediated multidrug resistance in MDCK2 cells co-expressing MRP1 (unknown origin) assessed as resistance factor by measuring [GI50(resistant cell line without or with compound)/ GI50(sensitive cell line)] at 5 uM incubated for 72 hrs by MTT assay (reference value: 7). The series is classed as cell-based.

T1 sequence (P08183 whole entry): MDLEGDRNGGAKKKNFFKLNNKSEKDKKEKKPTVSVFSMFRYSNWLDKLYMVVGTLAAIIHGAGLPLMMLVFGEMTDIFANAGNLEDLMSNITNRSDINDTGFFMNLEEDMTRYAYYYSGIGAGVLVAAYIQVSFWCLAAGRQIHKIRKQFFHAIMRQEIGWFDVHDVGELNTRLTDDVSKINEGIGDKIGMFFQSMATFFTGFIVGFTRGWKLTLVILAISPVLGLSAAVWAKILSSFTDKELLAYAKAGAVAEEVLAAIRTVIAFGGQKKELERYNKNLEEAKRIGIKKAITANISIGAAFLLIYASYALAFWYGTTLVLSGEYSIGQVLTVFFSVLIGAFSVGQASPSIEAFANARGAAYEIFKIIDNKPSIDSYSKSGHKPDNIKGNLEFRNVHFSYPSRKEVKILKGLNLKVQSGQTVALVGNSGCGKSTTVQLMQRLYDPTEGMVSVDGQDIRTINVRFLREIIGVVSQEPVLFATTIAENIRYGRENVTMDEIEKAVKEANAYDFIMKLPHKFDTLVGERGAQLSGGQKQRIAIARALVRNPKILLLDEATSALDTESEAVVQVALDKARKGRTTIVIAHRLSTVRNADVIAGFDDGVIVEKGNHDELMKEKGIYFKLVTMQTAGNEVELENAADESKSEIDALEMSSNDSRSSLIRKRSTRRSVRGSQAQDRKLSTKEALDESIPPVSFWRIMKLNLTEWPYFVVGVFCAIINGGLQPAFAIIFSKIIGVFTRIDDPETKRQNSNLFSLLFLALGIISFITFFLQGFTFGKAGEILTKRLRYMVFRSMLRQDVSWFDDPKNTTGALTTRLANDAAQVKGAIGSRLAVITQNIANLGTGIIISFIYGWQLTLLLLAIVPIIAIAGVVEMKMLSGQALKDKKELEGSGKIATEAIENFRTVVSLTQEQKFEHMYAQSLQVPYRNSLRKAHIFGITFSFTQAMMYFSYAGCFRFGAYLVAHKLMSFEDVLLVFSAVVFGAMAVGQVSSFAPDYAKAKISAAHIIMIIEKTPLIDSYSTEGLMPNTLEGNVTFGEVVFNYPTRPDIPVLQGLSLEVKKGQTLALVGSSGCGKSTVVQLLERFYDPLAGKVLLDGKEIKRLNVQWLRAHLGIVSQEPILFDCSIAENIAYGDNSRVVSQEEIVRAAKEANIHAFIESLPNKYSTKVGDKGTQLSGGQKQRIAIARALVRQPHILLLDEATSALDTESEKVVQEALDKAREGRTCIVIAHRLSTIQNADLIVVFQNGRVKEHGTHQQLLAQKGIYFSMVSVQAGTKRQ
T3 sequence (P33527 whole entry): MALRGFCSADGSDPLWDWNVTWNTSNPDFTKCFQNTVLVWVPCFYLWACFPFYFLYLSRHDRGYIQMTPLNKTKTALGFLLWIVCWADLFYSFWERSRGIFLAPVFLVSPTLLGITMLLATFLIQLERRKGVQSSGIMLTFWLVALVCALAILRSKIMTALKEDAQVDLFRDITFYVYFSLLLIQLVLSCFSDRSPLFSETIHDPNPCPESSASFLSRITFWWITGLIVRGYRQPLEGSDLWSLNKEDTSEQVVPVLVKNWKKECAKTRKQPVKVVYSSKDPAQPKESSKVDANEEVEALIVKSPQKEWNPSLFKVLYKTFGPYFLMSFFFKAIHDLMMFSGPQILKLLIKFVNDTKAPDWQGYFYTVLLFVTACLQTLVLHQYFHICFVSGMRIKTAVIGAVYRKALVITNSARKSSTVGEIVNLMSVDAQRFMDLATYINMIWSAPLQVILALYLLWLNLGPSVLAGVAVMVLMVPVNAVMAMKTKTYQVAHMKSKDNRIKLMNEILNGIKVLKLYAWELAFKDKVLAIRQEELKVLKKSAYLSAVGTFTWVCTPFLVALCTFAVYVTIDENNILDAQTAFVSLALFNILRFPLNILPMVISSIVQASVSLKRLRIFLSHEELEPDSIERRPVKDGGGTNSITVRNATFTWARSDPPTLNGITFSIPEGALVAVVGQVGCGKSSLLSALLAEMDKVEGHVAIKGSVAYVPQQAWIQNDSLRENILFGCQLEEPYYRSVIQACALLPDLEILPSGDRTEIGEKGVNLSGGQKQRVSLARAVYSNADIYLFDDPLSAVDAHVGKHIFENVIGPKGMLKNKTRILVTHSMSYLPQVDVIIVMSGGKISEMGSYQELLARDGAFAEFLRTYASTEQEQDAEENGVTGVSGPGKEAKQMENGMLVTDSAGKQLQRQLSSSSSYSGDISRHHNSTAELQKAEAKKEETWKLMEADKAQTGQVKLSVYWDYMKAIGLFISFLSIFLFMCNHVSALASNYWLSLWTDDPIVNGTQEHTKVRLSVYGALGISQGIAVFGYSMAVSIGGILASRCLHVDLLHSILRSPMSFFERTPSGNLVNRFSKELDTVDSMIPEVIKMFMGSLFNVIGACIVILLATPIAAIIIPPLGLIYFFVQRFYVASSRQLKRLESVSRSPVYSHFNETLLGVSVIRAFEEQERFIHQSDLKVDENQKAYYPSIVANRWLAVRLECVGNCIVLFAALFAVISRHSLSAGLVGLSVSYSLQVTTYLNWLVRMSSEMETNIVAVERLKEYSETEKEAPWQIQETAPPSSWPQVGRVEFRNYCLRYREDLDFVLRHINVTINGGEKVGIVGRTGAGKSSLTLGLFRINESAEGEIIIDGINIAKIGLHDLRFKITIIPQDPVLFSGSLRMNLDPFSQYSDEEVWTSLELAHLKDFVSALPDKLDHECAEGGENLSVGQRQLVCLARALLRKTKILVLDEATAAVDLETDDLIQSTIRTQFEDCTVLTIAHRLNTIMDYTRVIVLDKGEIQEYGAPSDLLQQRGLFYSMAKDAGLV

The term GI50 denotes the concentration giving 50% growth inhibition. A higher GI50 goes with lower sensitivity of the cells. Consider `CC1CCc2c(sc3nc(-c4cccnc4)nc(N4CCN(C(C(N)=O)c5ccccc5)CC4)c23)C1` (stereo not given), for which the RatioGI50 in [1] is listed as 6.3; in series [3], 32; in [4], 179; in series [5] it was 3.4; in series [6], 7.1; in [8], 4.1. For the same compound, the figures for the RatioGI50 in [9] and in series [15] were 0.5 and 2.2, respectively. For the same compound, the “inhibition (INH)” value in [2] and in series [13] was “Active” in each case. The selectivity ratio in series [7] was found to be 11.3; in series [14], 6.9. For the same compound, the GI50 at 72 h came to 25 µM in series [10], 16.4 µM in series [11] and 57.8 µM in series [12].

The values above are taken from ChEMBL document CHEMBL4350954, “Identification of Thienopyrimidine Scaffold as an Inhibitor of the ABC Transport Protein ABCC1 (MRP1) and Related Transporters Using a Combined Virtual Screening Approach” (J Med Chem, 2019).
